# In the library only some 12% were active in any assay of this set; here they are far more common.
# L major viab = inhibitors of Leishmania major promastigote growth; Leishmania major promastigotes, resazurin fluorescence viability; inhibition, % at 10 µM; actives 9% (n = 200,000); AID 1063; in the data active means inhibition above about 50%;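 further: promastigotes grown with compound for 44 hours at 28 °C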
# b-catenin transl = beta-catenin nuclear translocation modulation; HeLa beta-catenin nuclear translocation, immunofluorescence imaging; nuclear translocation activity, % at 5 µM; actives 0.3% (n = 190,000);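 active means nuclear translocation activity above 50% at 5 µM, with a well cell count of 50 or more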;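 further: per-cell ratio of nuclear to cytoplasmic median beta-catenin stain intensity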
#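 Read-out: Nuclear/cytoplasmic beta-catenin signal ratio, % activation | Assay system: Human HeLa cell line | Times: 24 h compound exposure at 37°C, 5% CO2 | Signal: Fluorescence imaging of beta-catenin antibody stain plus DAPI | Dosing: 5 µM primary, 0.02–20 µM confirmation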
# CHOP inhibitor = CHOP inhibition in unfolded protein response; inhibition, % at 10 µM; actives 3.8% (n = 220,000); CHO-K1 CHOP-promoter luciferase, tunicamycin-induced, 15-18 h;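 active means compounds that reduced the stress-induced luciferase reporter signal by more than about 70% of percent inhibition, limit read from the data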
# Dynein cargo inh = blocks dynein driven cargo transport along microtubules. 3617.4 mouse cells, GR-EGFP nuclear translocation imaging; test concentration mostly 20 µM; stimulated with dexamethasone, 1 µM; active compounds read low. z-score, hits read low. actives 0.47% (n = 220,000);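 active means plate z-score of nuclear minus cytoplasmic receptor signal below a set negative limit, without overly bright fluorescence or cell loss, cut at about -3.5 in these data, passing the limit was not always enough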;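 further: z-score of nuclear minus cytoplasmic ring GR-EGFP intensity difference per well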
#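 medium = tetracycline-free induction medium containing charcoal-stripped FBS | probe or stimulus = dexamethasone, 1.0 µM final | timing = 48 h induction, then 1 h compound, then 30 min agonist, 37 °C | detection = automated 10x imaging of fixed Hoechst-stained cells | read-out basis = nuclear versus cytoplasmic GR-EGFP signal, averaged per well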
# Autophagy HCS = modulators of autophagy | MEF GFP-LC3 puncta imaging; test concentration mostly 10 µM | calls only at 10 µM (by protocol) | actives 0.98% (n = 190,000);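 active means percentage of spot-positive cells more than 3 SD above its plate mean, without a fluorescence outlier flag or 80% toxicity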
# MT stabilize HCS = microtubule stabilization, imaging screen; HeLa tubulin immunostaining HCS, 24 h; share of cells brighter than vehicle mean+2SD; % tubulin-high responders, % at 10 µM; actives 0.83% (n = 200,000); AID 2205;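 active means plate Z-score above 3 for both tubulin-high and condensed-nucleus cell shares, with cell loss under 80%, at 10 µM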;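 further: anti alpha tubulin signal scored within the nucleus-defined area of each cell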
# A number is an active result; . = inactive; / = no result given; + = active, no number.
SMILES,L major viab,b-catenin transl,CHOP inhibitor,Dynein cargo inh,Autophagy HCS,MT stabilize HCS
Cc1c(O)ccc2c(CN3CCN(C/C=C/c4ccccc4)CC3)cc(=O)oc12,/,.,.,.,/,/
CCOC(=O)C1=C(C)N(CCCC(=O)O)C(=O)NC1c1ccccc1OS(=O)(=O)c1ccc(C)cc1 (stereo unspecified),.,.,.,.,.,.
NC(Cc1ccc(Oc2ccc(O)cc2)cc1)C(=O)O (stereo unspecified),.,/,.,.,.,.
COc1ccc(N2CCN(C(c3nnnn3C3CCCC3)C(C)C)CC2)cc1 (stereo unspecified),.,.,.,.,.,.
O=C(Nc1nnc(C23CC4CC(CC(C4)C2)C3)s1)c1ccc(N2C(=O)CCC2=O)cc1,.,.,.,.,.,.
COc1ccc(-c2ccc(C3C(C#N)=C(N)Oc4n[nH]c(C)c43)o2)cc1 (stereo unspecified),71,.,.,.,.,.
COc1cc(/C=C(\C#N)c2nc3ccccc3n2C)cc(OC)c1O,.,.,.,.,.,.
Cc1ccc(Cn2ccc(NC(=O)c3cc(-c4ccc(Cl)cc4)on3)n2)cc1,57.5,.,.,.,.,.
O=C(Cn1c(=S)[nH]c2ncccc2c1=O)NCCc1ccccc1,.,.,.,.,.,.
CS(=O)(=O)Nc1cccc(C2=NN(S(C)(=O)=O)C(c3ccc4c(c3)OCO4)C2)c1 (stereo unspecified),.,.,.,.,.,17.0
O=Cc1ccc(-c2ccc([N+](=O)[O-])cc2Cl)o1,60,.,.,.,.,.
COc1cccc(C(=O)N2CCN(CCCc3ccccc3)CC2)c1OC,93.0,.,.,.,.,.
COc1ccc(CCNc2nc(-c3ccco3)cc(C(F)(F)F)n2)cc1OC,.,.,.,.,.,.
CCN(CC)S(=O)(=O)c1ccc(N2CCCC2)c(NS(=O)(=O)c2ccc([N+](=O)[O-])cc2)c1,.,.,.,.,.,.
CC1CC(C)C[N+](=C2C=C(N3CCCC3)CC(C)(C)C2)C1 (stereo unspecified),100,.,.,.,.,.
COC(=O)Nc1nnc(COc2cccc(C)c2)s1,.,.,.,.,.,.
Cc1ccc2nc3sc(-c4nnc(-c5ccccc5[N+](=O)[O-])o4)c(N)c3cc2c1,.,.,.,.,+,.
Cc1cccc(NC(=S)NNC(=O)c2ccc(O)cc2O)c1C,71,.,.,.,.,.
CCOC(=O)C1=C(C)NC(C)=C(C(=O)OCC)C1C(=O)OCC(=O)N1CCc2ccccc21,97,.,.,.,.,.
COc1ccc(CCn2c(N)c(S(=O)(=O)c3cccs3)c3nc4ccccc4nc32)cc1OC,.,.,.,.,.,.
CCOc1ccc(C(=O)Nc2c3c(nn2-c2ccc(F)cc2)CS(=O)C3)cc1 (stereo unspecified),.,/,.,.,.,.
CC(C)N1CCC(N2CCN(Cc3ccc(-c4ccccc4Cl)o3)CC2CCO)CC1 (stereo unspecified),89.2,.,.,.,.,.
Cc1ccc(N(C(=O)c2ccccc2Cl)C2=NC(C)CS2)c(C)c1 (stereo unspecified),94,.,.,.,.,.
COc1ccc(C2NC(=S)NC(C)=C2C(=O)c2ccccc2)cc1OC (stereo unspecified),.,.,.,.,.,.
Nc1ccc2c(c1)C(=O)Cc1ccccc1S2,.,.,.,.,.,.
SMILES,L major viab,b-catenin transl,CHOP inhibitor,Dynein cargo inh,Autophagy HCS,MT stabilize HCS
CC(C)c1ccc(C(=O)CC2(O)C(=O)N(CN3CCOCC3)c3ccccc32)cc1 (stereo unspecified),.,.,.,.,.,.
O=c1cc(CNc2ccc(Br)cc2)nc2sccn12,70.7,.,.,.,.,.
COc1ccccc1NC(=O)/C=C1\SCC(=O)N1C,100,.,.,.,.,.
CCOC(=O)N1CCC(NCCNC(=O)c2cccs2)CC1,88.2,.,.,.,.,.
CCOC(=O)C1CCCN(CC(=O)Nc2c(C(=O)OC)[nH]c3ccc(Br)cc23)C1 (stereo unspecified),.,.,77,.,.,.
COc1ccc(S(=O)(=O)N2CC(C)N(S(=O)(=O)c3ccc(OC)cc3)CC2C)cc1 (stereo unspecified),/,.,/,/,/,/
CC(=O)Nc1ccc(CN2CCN(C3CCCCC3)C(CCO)C2)cc1 (stereo unspecified),.,.,.,.,.,.
CCOC(=O)c1sc(NC(=O)CCCn2nc([N+](=O)[O-])c(Cl)c2C)c(C(=O)OCC)c1C,.,.,.,.,.,.
Cc1nc2ccc(NC(=O)c3cncc(Br)c3)cc2s1,/,.,.,.,/,/
CSc1cccc(NC(=S)N2CCC(N(C)C3CCCCC3C)CC2)c1 (stereo unspecified),82,.,.,.,.,.

# Screening results from PubChem.
